Published values of several laboratories.
Each line is one published result; the experiments were not run side by side. In brackets after ≈: the same amount, converted by molar mass.
Read-out: microbial growth

| Compound | organism | technique | strain | time | notes | MIC [µg/mL] |
| --- | --- | --- | --- | --- | --- | --- |
| CC1(C)CC[C@]2(C(=O)O)CC[C@]3(C)C(=CC[C@@H]4[C@@]5(C)CC[C@H](O)C(C)(C)[C@@H]5CC[C@]43C)[C@@H]2C1 | Staphylococcus aureus |  | ATCC29213 |  |  | 128 (≈ 280 µM) |
| COC(=O)c1cc(-c2cccc(NC(=S)NC3CCCCC3)c2)on1 | Escherichia coli | broth dilution | ATCC25922 |  |  | > 64 |
| CC(C)[C@H](N)C(=O)OCCCCCn1cnc2nc(NCc3ccc(Cl)c(Cl)c3)[nH]c(=O)c21 | Lactobacillus acidophilus | agar dilution |  | 48 h |  | 8 (≈ 16.1 µM) |
| COC(=O)c1cc(-c2cccc(NC(=O)Nc3cccc(Br)c3)c2)on1 | Escherichia coli | broth dilution | ATCC25922 |  |  | > 64 |
| Clc1ccc(-c2nc3ccccc3[nH]2)cc1Cl | Staphylococcus aureus | broth dilution | ATCC43300 MRSA |  | drug-resistant strain | 64 (≈ 243 µM) |
| CN[C@H](CC(C)C)C(=O)N[C@H]1C(=O)N[C@@H](CC(N)=O)C(=O)N[C@H]2C(=O)N[C@H]3C(=O)N[C@H](C(=O)N[C@H](C(=O)O)c4cc(O)cc(O)c4-c4cc3ccc4O)[C@H](O)c3ccc(c(Cl)c3)Oc3cc2cc(c3O[C@@H]2O[C@H](CO)[C@@H](O)[C@H](O)[C@H]2O[C@H]2C[C@](C)(N)[C@H](O)[C@H](C)O2)Oc2ccc(cc2Cl)[C@H]1O | Lactobacillus acidophilus | agar dilution |  | 48 h |  | 2 (≈ 1.38 µM) |
| Cc1ccc2nc(-c3ccc4c(c3)OCO4)[nH]c2c1 | Staphylococcus aureus | broth dilution | ATCC43300 MRSA |  | drug-resistant strain | 512 (≈ 2030 µM) |
| Cc1ccc2[nH]c3c(c2c1)CCCC3NCCc1ccc(O)cc1 (centres unmarked) | Micrococcus luteus | broth dilution | DSM1790 |  |  | 8 (≈ 25 µM) |
| COc1ccc(-c2nc3ccc(C)cc3[nH]2)cc1OC | Staphylococcus aureus | broth dilution | ATCC43300 MRSA |  | drug-resistant strain | 256 (≈ 954 µM) |
| c1ccc(CCOC2CCCc3c2[nH]c2ccccc32)cc1 (centres unmarked) | Micrococcus luteus | broth dilution | DSM1790 |  |  | 128 (≈ 439 µM) |
| COC(=O)c1cc(-c2cccc(NC(=O)Nc3cccc(Cl)c3Cl)c2)on1 | Escherichia coli | broth dilution | ATCC25922 |  |  | > 64 |
